Only some compounds are listed: those with a hit (about 11% of all), similar ones and a draw of the others.
Htt clearance: compounds clearing mutant huntingtin protein; HeLa Exon1htt(103Q)mCFP, aggregate imaging; zero = plate's median compound well; inhibition, % at 1.5 µM; actives 0.42% (n = 47,000); AID 853;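 active means inhibition of aggregate fluorescence above about 70%, also judged a hit by eye on the cell image, limit read from the data, passing the limit was not always enough; inconclusive means no rule stated for this call; inactive means not judged a hit on image review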;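 further: cells exposed to compound for three days before fixation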
SF1 activator: SF-1 (human) activation | CHO-K1 Gal4-SF-1 LBD luciferase reporter; % increase over DMSO SF-1-specific signal | activation, % at 10 µM | actives 1.9% (n = 65,000) | AID 522;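 active means activation above the mean activation of all tested compounds plus 3 SD, cut at about 50% in these data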
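Test system: CHO-K1 cells with Gal4–hSF-1 LBD chimera plus Gal4-driven luciferase; Input: 4,000 cells/well; Compound: 10 µM only; Times: 20 h compound treatment, 37 °C; Measured by: steady-glow luciferase luminescence, read after 15 min reagent incubation; Measure: percent activation versus DMSO; Control set: DMSO and mock-transfected background; Replicates: one test per compound.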
D1 allo mod: allosteric modulators of human D1 dopamine receptor | P21728 | actives 5.9% (n = 58,000) | HEK293 D1, CRE-luciferase, dopamine EC30 potentiation; actives deviate in either direction | B-score at 10 µM;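 active means luminescence count or its row- and column-corrected plate score outside the 99.7% band of the plate's sample wells, on either side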
RORa activator: RORA (human) activation | P35398 | CHO-K1 Gal4-RORA LBD luciferase reporter, luminescence; percent increase over mock-subtracted basal signal | activation, % at 10 µM | actives 1.5% (n = 65,000) | AID 560;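 active means activation above the mean of all tested compounds plus 3 SD, cut at about 49% in these data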
Target sequence (P35398 whole entry, looked up, the tested form may be a part): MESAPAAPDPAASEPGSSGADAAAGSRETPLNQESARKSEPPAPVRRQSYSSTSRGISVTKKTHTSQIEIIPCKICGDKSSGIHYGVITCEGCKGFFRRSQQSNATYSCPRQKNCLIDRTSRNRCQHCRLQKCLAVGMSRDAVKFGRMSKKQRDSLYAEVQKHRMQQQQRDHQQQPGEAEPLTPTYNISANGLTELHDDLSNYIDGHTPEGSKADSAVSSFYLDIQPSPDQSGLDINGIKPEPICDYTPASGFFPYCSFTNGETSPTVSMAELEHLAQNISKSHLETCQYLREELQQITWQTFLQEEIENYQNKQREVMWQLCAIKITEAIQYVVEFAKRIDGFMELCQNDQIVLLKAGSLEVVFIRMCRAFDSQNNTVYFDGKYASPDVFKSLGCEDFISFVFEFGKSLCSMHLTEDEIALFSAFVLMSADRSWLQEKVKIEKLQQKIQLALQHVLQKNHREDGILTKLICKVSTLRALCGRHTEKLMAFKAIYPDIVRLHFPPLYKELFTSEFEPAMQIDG
M1 ag: activates the M1 muscarinic receptor; CHO-M1 cells, Fluo-4 calcium fluorescence, agonist mode; active compounds read high; B-score at 10 µM; actives 3% (n = 64,000); AID 626;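 active means fluorescence rise, raw or as B-score row- and column-corrected plate score, outside the 99.7% band of its plate's samples, either direction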
M1 antagonist: M1 muscarinic receptor (rat) antagonism; P08482; CHO-M1 cells, Fluo-4 calcium, ACh EC80 antagonist mode; active compounds read low; B-score at 10 µM; actives 3.4% (n = 64,000);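 active means calcium fluorescence response, raw or row-and-column corrected B-score, differing from the plate sample mean either way at a set confidence level, mostly lower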
M1 agonist conf: confirmation of rat M1 muscarinic receptor agonists. shares compounds with M1 ag. actives 19% (n = 1,700). fluorescence change (max-min) at 10 µM. CHO-M1 cells, Fluo-4 calcium fluorescence, agonist mode; actives lie on both sides;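 active means fluorescence change differs from the solvent-only DMSO control mean at a set confidence level in both duplicate runs; inconclusive means differs from solvent-only control mean in just one of two runs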;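 further: an EC20 dose of acetylcholine follows compound addition during the same imaging run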
M4 ag counter: activates rat M4 receptor in counter-screen for M1 agonists; actives 9% (n = 1,700); CHO M4/Gqi5 cells, Fluo-4 calcium fluorescence, agonist mode; actives lie on both sides; fluorescence change (max-min) at 10 µM; shares compounds with M1 ag;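 active means fluorescence change differing from the plate's solvent-only control wells at 99.7% confidence in both duplicates, whether higher or lower; inconclusive means differs from solvent controls in only one of two duplicates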
Each line names hits and unclear results; the compound was inactive in the other large screens (follow-up assays come after a bar, where shown).

CCCC(OC(=O)CC1Sc2ccccc2NC1=O)C(=O)NCc1ccco1 (stereo unspecified)	M1 ag 2.5 (no result: Htt clearance, D1 allo mod) | M1 agonist conf inactive | M4 ag counter inactive
O=C(O)C(Cc1c[nH]c2ccccc12)NS(=O)(=O)c1cccc2nsnc12 (stereo unspecified)	none (no result: Htt clearance)
CC(Nc1ncnc2nc[nH]c12)c1ccccc1 (stereo unspecified)	M1 ag 2.79 (no result: Htt clearance) | M1 agonist conf inactive | M4 ag counter inactive
Cc1cc2ccccc2c(=O)n1CC(=O)NCC(=O)N1CCCC1	none (no result: Htt clearance)
CC(C)c1nc(SCC(=O)N2CCN(c3ccccc3)CC2)c2c(=O)n(C)c(=O)n(C)c2n1	D1 allo mod -3.9, M1 ag 5.7, M1 antagonist -3.6 (no result: Htt clearance) | M1 agonist conf inconclusive | M4 ag counter inactive
O=C(C1CCCN(S(=O)(=O)c2cccc3cccnc23)C1)N1CCc2ccccc21 (stereo unspecified)	M1 ag 3.13 | M1 agonist conf inconclusive | M4 ag counter inactive
N=c1c(S(=O)(=O)c2ccccc2)cc2c(=O)n3ccccc3nc2n1Cc1ccco1	M1 ag 8.96 (no result: Htt clearance) | M1 agonist conf inactive | M4 ag counter inactive
O=C(OCC(=O)N1CCN(C(=O)c2ccco2)CC1)c1cc(-c2ccc(F)cc2)nc2ccccc12	M1 ag 10.6 (no result: D1 allo mod) | M1 agonist conf 82.2 | M4 ag counter inactive
COc1cc(CC(=O)Nc2ccc(S(=O)(=O)N(C)C)cc2)cc(OC)c1OC	none
Cc1csc(=Nc2ccc(S(=O)(=O)N3CCOCC3)cc2)n1Cc1ccco1	none
c1ccc(-c2ccccc2-n2cnnn2)cc1	none (no result: Htt clearance)
COc1cccc(NC(=O)C2CCCN(S(=O)(=O)c3cccc4cccnc34)C2)c1 (stereo unspecified)	Htt clearance inconclusive, M1 ag 3.11 | M1 agonist conf inconclusive | M4 ag counter inactive
Cc1cc(NC(=O)CSc2nnc(-c3ccoc3C)o2)no1	M1 ag -3.67 (no result: Htt clearance) | M1 agonist conf inconclusive | M4 ag counter inactive
COCCn1c(C)cc(C(=O)COc2nc3ccccc3nc2C)c1C	M1 ag 5.22 (no result: Htt clearance) | M1 agonist conf inactive | M4 ag counter inactive
O=C(CCCC(=O)N1CCc2ccccc21)N1CCc2ccccc21	none (no result: Htt clearance)
COc1cc(S(=O)(=O)N2CCN(C)CC2)c(OC)cc1Br	none
O=C(Cc1cccs1)N1CCN(c2nc(-c3ccc(Cl)cc3)cs2)CC1	M1 ag 3.5 | M1 agonist conf -28 | M4 ag counter inactive
c1ccc(-c2nnc3ccc(N4CCCC4)nn23)cc1	none (no result: SF1 activator, D1 allo mod, RORa activator, M1 ag, M1 antagonist)
COc1cccc(N2CCN(C3CC(=O)N(c4cccc(Cl)c4)C3=O)CC2)c1 (stereo unspecified)	none (no result: Htt clearance, D1 allo mod)
CC(C)Cn1c(-c2ccc(Cl)cc2)cnc1SCC(=O)N1CCOCC1	none (no result: Htt clearance)
CCOC(=O)N1CCN(c2ncnc3c2cnn3-c2ccc(Cl)cc2)CC1	none (no result: Htt clearance)
O=C(Cc1cccc2ccccc12)N1CCCc2ccccc21	none (no result: SF1 activator, D1 allo mod, RORa activator, M1 ag, M1 antagonist)
Cc1cc(NS(=O)(=O)c2ccc(NC(=O)COc3ccccc3Cl)cc2)no1	none
CCOc1cc(-c2nc3ccccn3c2NCC2CCCO2)ccc1O (stereo unspecified)	D1 allo mod -4.11, M1 ag 10.4, M1 antagonist -1.77 (no result: Htt clearance) | M1 agonist conf inactive | M4 ag counter inactive
Cc1noc(C(=O)Nc2sc3c(c2C#N)CCC3)c1Cl	RORa activator 52, M1 ag -3.6 (no result: Htt clearance) | M1 agonist conf inactive | M4 ag counter inactive
Cc1ccnc(SCC(=O)Nc2sc3c(c2C#N)CCCC3)n1	M1 ag 3.4 (no result: Htt clearance) | M1 agonist conf inactive | M4 ag counter inconclusive
CN(C)c1nc(-c2ccccc2)nnc1C(F)(F)F	none (no result: SF1 activator, D1 allo mod, RORa activator, M1 ag, M1 antagonist)
CN(CCCNC(=O)C1CCN(S(=O)(=O)N2CCC3(CC2)OCCO3)CC1)Cc1ccccc1	none (no result: Htt clearance)
CN1CCc2c(c3ccccc3n2C)C1	none (no result: SF1 activator, D1 allo mod, RORa activator, M1 ag, M1 antagonist)
COc1ccc(S(=O)(=O)Cc2ccc(C(=O)N3CCN(c4cccc(C)c4)C(C)C3)o2)cc1 (stereo unspecified)	RORa activator 54.6, M1 ag 3.43 (no result: Htt clearance) | M1 agonist conf inconclusive | M4 ag counter inactive

Screens deposited in PubChem by several laboratories.
